Laboratory results published in ChEMBL document CHEMBL3259588, “Anti-inflammatory drimane sesquiterpene lactones from an Aspergillus species” (Bioorg Med Chem, 2014).
Activity calls are given as the source filed them.

Key:
Assay type in all cases: cell-based
[1] = biological target: T1, Signal transducer and activator of transcription 1-alpha/beta (Homo sapiens) (UniProt P42224); assay: Inhibition of Stat1 (unknown origin)-induced human CXCL10 (972 bp) promoter activity expressed in TNF-alpha/IFN-gamma/IL-1beta-stimulated human DLD1 cells up to 260 uM after 24 hrs by luciferase reporter assay; conditions: DLD-1
T1 sequence (whole entry): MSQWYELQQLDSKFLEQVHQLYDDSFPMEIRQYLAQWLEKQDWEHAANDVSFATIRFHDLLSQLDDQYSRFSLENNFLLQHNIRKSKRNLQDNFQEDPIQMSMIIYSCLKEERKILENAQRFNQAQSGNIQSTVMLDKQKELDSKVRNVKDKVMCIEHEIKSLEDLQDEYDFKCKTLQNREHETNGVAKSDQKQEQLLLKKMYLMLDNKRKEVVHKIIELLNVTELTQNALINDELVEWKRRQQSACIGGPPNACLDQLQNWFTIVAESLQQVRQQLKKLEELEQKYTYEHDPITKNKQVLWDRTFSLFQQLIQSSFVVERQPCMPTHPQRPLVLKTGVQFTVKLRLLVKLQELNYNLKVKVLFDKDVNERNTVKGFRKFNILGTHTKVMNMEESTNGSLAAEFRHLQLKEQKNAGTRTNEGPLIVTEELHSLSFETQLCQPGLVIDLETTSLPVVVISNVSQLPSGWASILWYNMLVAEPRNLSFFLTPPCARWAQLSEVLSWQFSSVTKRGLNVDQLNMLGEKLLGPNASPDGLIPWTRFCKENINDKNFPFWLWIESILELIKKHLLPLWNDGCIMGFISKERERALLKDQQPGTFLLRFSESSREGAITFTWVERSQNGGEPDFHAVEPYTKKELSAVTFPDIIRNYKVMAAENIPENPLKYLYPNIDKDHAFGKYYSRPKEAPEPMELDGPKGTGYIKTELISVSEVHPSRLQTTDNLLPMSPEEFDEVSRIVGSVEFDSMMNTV
Procedure, shortened: (§1)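 DLD-1 in 24-well plates, switched to 0.5% FCS without antibiotics a day before lipofection (Lipofectamine 2000, 0.8 µg plasmid) with 972 bp CXCL10 promoter, NF-κB, GAS/Stat1 or ISRE luciferase reporters plus pRL-CMV. Stimulated 24 h with 10 ng/mL TNF-α, 10 ng/mL IFN-γ, 5 ng/mL IL-1β ± compound; Dual-Glo firefly/Renilla read. Stimulation-only = 100%; mean ± SEM, ≥3 experiments.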

DLD-1 [2] = assay: Inhibition of TNF-alpha/IFN-gamma/IL-1beta-induced human CXCL10 (972 bp) promoter activity expressed in human DLD1 cells up to 260 uM after 24 hrs by […]-driven luciferase reporter assay; procedure, shortened: as §1
DLD-1 [3] = assay: Inhibition of TNF-alpha/IFN-gamma/IL-1beta-induced human CXCL10 (972 bp) promoter activity expressed in human DLD1 cells up to 260 uM after 24 hrs by luciferase reporter assay relative to untreated-control; procedure, shortened: as §1
[4] = biological target: T2, Nuclear factor NF-kappa-B complex (Homo sapiens) (UniProt Q00653+P19838+Q04206); assay: Inhibition of NF-kappaB (unknown origin)-induced human CXCL10 (972 bp) promoter activity expressed in TNF-alpha/IFN-gamma/IL-1beta-stimulated human DLD1 cells up to 260 uM after 24 hrs by luciferase reporter assay; conditions: DLD-1; procedure, shortened: as §1
DLD-1 [5] = assay: (§2) Inhibition of TNF-alpha/IFN-gamma/IL-1beta-induced human CXCL10 (972 bp) promoter activity expressed in human DLD1 cells after 24 hrs by luciferase reporter assay; procedure, shortened: as §1
[6] = as §2; conditions: DLD-1, 24 h; procedure, shortened: as §1
[7] = biological target: T1, Signal transducer and activator of transcription 1-alpha/beta (Homo sapiens); assay: Inhibition of Stat1 (unknown origin) expressed human DLD1 cells assessed as reduction in TNF-alpha gene expression pretreated at 67.75 uM for 1 hr by RT-PCR method relative to untreated-control; conditions: DLD-1
Procedure, shortened: (§3)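 DLD-1 seeded 5×10^5 cells/mL, grown 24 h, starved 16 h in 0.5% FCS, pretreated with compound 1 h, then stimulated with 10 ng/mL TNF-α, 10 ng/mL IFN-γ, 5 ng/mL IL-1β for 5 h. tnf-α, il-1β, inos mRNA by two-step qRT-PCR, Pfaffl relative quantification, normalised to gapdh; stimulated-untreated control = 100%. Mean ± SEM, three independent experiments.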

[8] = biological target: T1, Signal transducer and activator of transcription 1-alpha/beta (Homo sapiens); assay: Inhibition of Stat1 (unknown origin) expressed human DLD1 cells assessed as reduction in IL1-beta gene expression pretreated at 67.75 uM for 1 hr by RT-PCR method relative to untreated-control; conditions: DLD-1; procedure, shortened: as §3
[9] = biological target: T2, Nuclear factor NF-kappa-B complex (Homo sapiens); assay: Inhibition of NF-kappaB (unknown origin) expressed human DLD1 cells assessed as reduction in TNF-alpha gene expression pretreated at 67.75 uM for 1 hr by RT-PCR method relative to untreated-control; conditions: DLD-1; procedure, shortened: as §3
[10] = biological target: T2, Nuclear factor NF-kappa-B complex (Homo sapiens); assay: Inhibition of NF-kappaB (unknown origin) expressed human DLD1 cells assessed as reduction in iNOS gene expression pretreated at 67.75 uM for 1 hr by RT-PCR method relative to untreated-control; conditions: DLD-1; procedure, shortened: as §3
DLD-1 [11] = assay: Inhibition of TNF-alpha/IFN-gamma/IL-1beta-induced human CXCL10 (972 bp) promoter activity expressed in human DLD1 cells assessed as reduction in CXCL10 expression pretreated at 131.5 uM for 1 hr prior to 16 hrs cytokine challenge by proteome profiling method relative to untreated-control
Procedure, shortened: (§4)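 DLD-1 starved 16 h in 0.5% FCS, seeded 5×10^6 cells/mL, pretreated 1 h with compound, then stimulated 16 h with 10 ng/mL TNF-α, 10 ng/mL IFN-γ, 5 ng/mL IL-1β. Supernatant cytokines/chemokines detected on Human Cytokine Array Panel A antibody array.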

DLD-1 [12] = assay: Inhibition of TNF-alpha/IFN-gamma/IL-1beta-induced human CXCL10 (972 bp) promoter activity expressed in human DLD1 cells assessed as reduction in CXCL1 expression pretreated at 131.5 uM for 1 hr prior to 16 hrs cytokine challenge by proteome profiling method relative to untreated-control; procedure, shortened: as §4
DLD-1 [13] = assay: Inhibition of TNF-alpha/IFN-gamma/IL-1beta-induced human CXCL10 (972 bp) promoter activity expressed in human DLD1 cells assessed as reduction in IL8 expression pretreated at 131.5 uM for 1 hr prior to 16 hrs cytokine challenge by proteome profiling method relative to untreated-control; procedure, shortened: as §4
[14] = biological target: T2, Nuclear factor NF-kappa-B complex (Homo sapiens); assay: Inhibition of NF-kappaB (unknown origin) expressed human DLD1 cells assessed as reduction in IL1-beta gene expression pretreated at 67.75 uM for 1 hr by RT-PCR method relative to untreated-control; conditions: DLD-1; procedure, shortened: as §3
DLD-1 [15] = assay: Inhibition of TNF-alpha/IFN-gamma/IL-1beta-induced human CXCL10 (972 bp) promoter activity expressed in human DLD1 cells assessed as reduction in TNF-alpha expression pretreated at 131.5 uM for 1 hr prior to 16 hrs cytokine challenge by proteome profiling method relative to untreated-control; procedure, shortened: as §4
DLD-1 [16] = assay: Inhibition of TNF-alpha/IFN-gamma/IL-1beta-induced human CXCL10 (972 bp) promoter activity expressed in human DLD1 cells assessed as reduction in IL1-beta expression pretreated at 131.5 uM for 1 hr prior to 16 hrs cytokine challenge by proteome profiling method relative to untreated-control; procedure, shortened: as §4
DLD-1 [17] = assay: Inhibition of TNF-alpha/IFN-gamma/IL-1beta-induced human CXCL10 (972 bp) promoter activity expressed in human DLD1 cells assessed as CXCL10 gene expression at 131.5 uM after 5 hrs by RT-PCR method relative to untreated-control
Procedure, shortened: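 Cells starved 16 h (0.5% FCS), compound pretreatment 1 h, then TNF-α 10 ng/mL/IFN-γ 10 ng/mL/IL-1β 5 ng/mL for 5 h. Total RNA analysed by two-step qRT-PCR for cxcl10, gapdh-corrected (Pfaffl); induced vs uninduced and treated-induced vs untreated-induced (100%).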

DLD-1 [18] = assay: Inhibition of TNF-alpha/IFN-gamma/IL-1beta-induced human CXCL10 (972 bp) promoter activity expressed in human DLD1 cells assessed as reduction in IL-27 expression pretreated at 131.5 uM for 1 hr prior to 16 hrs cytokine challenge by proteome profiling method relative to untreated-control; procedure, shortened: as §4
DLD-1 [19] = assay: Inhibition of TNF-alpha/IFN-gamma/IL-1beta-induced human CXCL10 (972 bp) promoter activity expressed in human DLD1 cells assessed as reduction in MIF expression pretreated at 131.5 uM for 1 hr prior to 16 hrs cytokine challenge by proteome profiling method relative to untreated-control; procedure, shortened: as §4
[20] = Inhibition of TNF-alpha/IFN-gamma/IL-1beta-induced human CXCL10 (972 bp) promoter activity expressed in human DLD1 cells after 24 hrs by […]-driven luciferase reporter assay; conditions: DLD-1, 24 h; procedure, shortened: as §1
[21] = biological target: T1, Signal transducer and activator of transcription 1-alpha/beta (Homo sapiens); assay: Inhibition of Stat1 (unknown origin) expressed in human DLD1 cells assessed as reduction in iNOS gene expression pretreated at 67.75 uM for 1 hr by RT-PCR method relative to untreated-control; conditions: DLD-1; procedure, shortened: as §3
[22] = Cytotoxicity against human DLD1 cells up to 158 uM after 48 hrs by XTT assay; conditions: dld-1, 48 h
Procedure, shortened: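 DLD-1 cells (RPMI 1640, 25 mM HEPES, 10% FCS, 37 °C, 5% CO2) exposed to compound for 48 h; viability read as XTT reduction to coloured formazan.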

[23] = biological target: T1, Signal transducer and activator of transcription 1-alpha/beta (Homo sapiens); assay: Inhibition of Stat1 (unknown origin)-induced human CXCL10 (972 bp) promoter activity expressed in TNF-alpha/IFN-gamma/IL-1beta-stimulated human DLD1 cells after 24 hrs by luciferase reporter assay; conditions: DLD-1; procedure, shortened: as §1

T2 sequence (P19838 whole entry, looked up): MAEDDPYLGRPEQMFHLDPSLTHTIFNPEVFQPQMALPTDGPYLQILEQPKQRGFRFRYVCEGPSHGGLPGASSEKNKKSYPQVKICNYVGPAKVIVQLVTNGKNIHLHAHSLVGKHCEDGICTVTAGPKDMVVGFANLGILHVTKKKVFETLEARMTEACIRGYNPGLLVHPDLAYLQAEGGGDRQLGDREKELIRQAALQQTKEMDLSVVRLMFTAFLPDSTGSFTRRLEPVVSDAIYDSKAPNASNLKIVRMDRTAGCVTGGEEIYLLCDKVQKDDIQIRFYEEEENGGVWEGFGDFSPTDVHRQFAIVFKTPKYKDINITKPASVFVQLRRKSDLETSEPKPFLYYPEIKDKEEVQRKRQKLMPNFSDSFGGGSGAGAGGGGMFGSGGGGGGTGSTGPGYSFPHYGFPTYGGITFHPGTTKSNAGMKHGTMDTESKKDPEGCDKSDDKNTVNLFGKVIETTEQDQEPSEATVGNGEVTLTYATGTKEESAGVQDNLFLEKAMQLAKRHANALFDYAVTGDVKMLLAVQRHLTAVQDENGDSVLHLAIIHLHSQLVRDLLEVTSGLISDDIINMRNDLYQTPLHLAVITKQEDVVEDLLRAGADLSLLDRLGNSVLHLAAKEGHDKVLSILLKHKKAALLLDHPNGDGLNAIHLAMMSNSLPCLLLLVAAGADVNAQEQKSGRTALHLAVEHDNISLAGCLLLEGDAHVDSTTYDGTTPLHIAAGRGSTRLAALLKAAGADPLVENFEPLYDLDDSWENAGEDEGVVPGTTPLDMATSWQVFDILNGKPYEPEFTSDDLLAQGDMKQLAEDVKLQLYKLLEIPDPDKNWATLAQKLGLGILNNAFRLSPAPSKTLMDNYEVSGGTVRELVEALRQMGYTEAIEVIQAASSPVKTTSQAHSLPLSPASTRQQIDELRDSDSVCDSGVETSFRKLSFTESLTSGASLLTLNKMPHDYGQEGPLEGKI
T2 sequence (Q00653 whole entry, looked up): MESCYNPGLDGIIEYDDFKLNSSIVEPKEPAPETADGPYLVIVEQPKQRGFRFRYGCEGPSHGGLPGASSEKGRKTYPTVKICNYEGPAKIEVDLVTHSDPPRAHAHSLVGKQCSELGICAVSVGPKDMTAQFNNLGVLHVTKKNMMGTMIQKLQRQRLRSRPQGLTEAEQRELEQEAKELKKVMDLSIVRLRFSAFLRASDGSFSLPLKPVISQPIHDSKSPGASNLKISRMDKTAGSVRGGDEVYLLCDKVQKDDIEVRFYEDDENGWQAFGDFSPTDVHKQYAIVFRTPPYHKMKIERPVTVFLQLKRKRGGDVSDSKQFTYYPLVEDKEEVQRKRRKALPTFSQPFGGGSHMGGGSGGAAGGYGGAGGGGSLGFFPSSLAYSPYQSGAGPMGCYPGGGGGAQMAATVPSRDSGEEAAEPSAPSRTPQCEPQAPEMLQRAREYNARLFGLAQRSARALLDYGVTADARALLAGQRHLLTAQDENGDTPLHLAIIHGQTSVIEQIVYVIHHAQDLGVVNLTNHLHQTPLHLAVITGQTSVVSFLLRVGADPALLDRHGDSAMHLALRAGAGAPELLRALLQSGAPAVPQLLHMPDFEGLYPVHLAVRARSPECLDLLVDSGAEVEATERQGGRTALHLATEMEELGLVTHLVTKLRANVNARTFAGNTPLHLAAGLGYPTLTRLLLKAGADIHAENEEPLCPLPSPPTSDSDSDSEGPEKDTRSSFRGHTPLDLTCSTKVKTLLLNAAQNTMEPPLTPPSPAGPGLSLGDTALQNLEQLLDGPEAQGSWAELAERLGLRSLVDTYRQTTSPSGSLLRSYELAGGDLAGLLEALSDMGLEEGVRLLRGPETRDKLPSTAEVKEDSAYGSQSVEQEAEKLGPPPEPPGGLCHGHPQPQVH
T2 sequence (Q04206 whole entry, looked up): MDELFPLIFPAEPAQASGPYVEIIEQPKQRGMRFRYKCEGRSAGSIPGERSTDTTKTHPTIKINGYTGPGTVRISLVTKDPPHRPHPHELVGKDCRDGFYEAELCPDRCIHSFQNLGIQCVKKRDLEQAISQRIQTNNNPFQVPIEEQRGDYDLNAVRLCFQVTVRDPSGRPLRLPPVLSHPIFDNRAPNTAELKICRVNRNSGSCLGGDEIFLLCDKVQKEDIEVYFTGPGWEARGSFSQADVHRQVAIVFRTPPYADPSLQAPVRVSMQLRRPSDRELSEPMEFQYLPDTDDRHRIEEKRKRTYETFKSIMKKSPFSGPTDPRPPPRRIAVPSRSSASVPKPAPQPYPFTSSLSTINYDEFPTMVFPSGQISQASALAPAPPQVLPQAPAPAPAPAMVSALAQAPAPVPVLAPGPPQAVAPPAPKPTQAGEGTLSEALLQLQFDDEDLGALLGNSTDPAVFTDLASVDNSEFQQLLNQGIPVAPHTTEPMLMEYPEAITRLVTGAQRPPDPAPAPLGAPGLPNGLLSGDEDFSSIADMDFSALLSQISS

CCCCCC(=O)O[C@@H]1C=C2CO[C@@H](O)[C@]2(O)[C@@]2(C)[C@H](O)CCC(C)(C)[C@H]12
inactive: inhibition [1] | inhibition (DLD-1 [2]) | inhibition (DLD-1 [3]) | inhibition [4]

CCCCCC(=O)O[C@@H]1C=C2COC(=O)[C@]2(O)[C@@]2(C)[C@H](O)CCC(C)(C)[C@H]12
55 µM: IC50 [6]
active: inhibition (DLD-1 [5]) Dose-dependent effect | inhibition [7] | inhibition [8] | inhibition [9] | inhibition [10] | inhibition (DLD-1 [11]) | inhibition (DLD-1 [12]) | inhibition (DLD-1 [13]) | inhibition [14] | inhibition (DLD-1 [15]) | inhibition (DLD-1 [16]) | inhibition (DLD-1 [17]) | inhibition (DLD-1 [18]) | inhibition (DLD-1 [19]) | inhibition [21] | inhibition [23] Dose-dependent effect
49 µM: IC50 [20]
Non-toxic: Activity [22]
